Laboratory results: ChEMBL document CHEMBL3861986, “Synthesis and Enantiomeric Separation of a Novel Spiroketal Derivative: A Potent Human Telomerase Inhibitor with High in Vitro Anticancer Activity” (J Med Chem, 2016)
One block for each compound: values may come before it. The source made the active and inactive calls. The calls are words filed in the database; no cut-off is given here.

Assays:
[1] = Growth inhibition of human M14 cells at 250 nM after 24 hrs by cell titer 96 cell proliferation assay; assay type: functional; details: M14, 24 h, read-out: GI
Procedure, shortened: (§1)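 M14 cells seeded at 8×10^4 cells/mL in 96-well plates and left to adhere overnight. They were treated with 62.5, 125 or 250 nM compound or with DMSO control for up to 72 h. Dye was added for 4 h, followed by solubilization/stop solution, and absorbance was read at 570 nm, zeroed on medium-only wells. Inhibition is given as % versus control. Triplicates in three experiments.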

[2] = Growth inhibition of human M14 cells at 250 nM after 48 hrs by cell titer 96 cell proliferation assay; assay type: functional; details: M14, 48 h, read-out: GI; procedure, shortened: as §1
[3] = Growth inhibition of human M14 cells at 250 nM after 72 hrs by cell titer 96 cell proliferation assay; assay type: functional; details: M14, 72 h, read-out: GI; procedure, shortened: as §1
[4] = Growth inhibition of human M14 cells at 250 nM after 24 hrs by trypan blue dye exclusion assay; assay type: functional; details: M14, 24 h, read-out: GI
Procedure, shortened: (§2)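 Cells seeded at 5×10^4 cells/mL and left to adhere overnight. They were then exposed to 7.8–250 nM compound or to DMSO vehicle, 3 wells per treatment, at 37°C in 5% CO2 for 24, 48 or 72 h. Trypsinized cells were counted by hemocytometer, and viability was scored by trypan blue exclusion. Read-out is viable cell number, mean ± SE of triplicate wells, from a representative experiment of at least three.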

[5] = Growth inhibition of human H125 cells at 250 nM after 24 hrs by trypan blue dye exclusion assay; assay type: functional; details: NCI-H125, 24 h, read-out: GI; procedure, shortened: as §2
[6] = Growth inhibition of human HL60 cells at 250 nM after 24 hrs by trypan blue dye exclusion assay; assay type: functional; details: HL-60, 24 h, read-out: GI; procedure, shortened: as §2
[7] = Growth inhibition of human HT-29 cells at 250 nM after 24 hrs by trypan blue dye exclusion assay; assay type: functional; details: HT-29, 24 h, read-out: GI; procedure, shortened: as §2
[8] = Growth inhibition of human MCF7 cells at 250 nM after 24 hrs by trypan blue dye exclusion assay; assay type: functional; details: MCF7, 24 h, read-out: GI; procedure, shortened: as §2
[9] = Growth inhibition of human SH-SY5Y cells at 250 nM after 24 hrs by trypan blue dye exclusion assay; assay type: functional; details: read-out: GI; procedure, shortened: as §2
SH-SY5Y [10] = assay: Induction of apoptosis in human SH-SY5Y cells assessed as increase in caspase 3/7 activation at 7.8 to 15.6 nM after 24 hrs by caspase-glo 3/7 luminescence assay; assay type: functional, cell-based
Procedure, shortened: (§3)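 SH-SY5Y cells seeded at 5×10^4 cells/mL and left to adhere overnight, then exposed to 7.8–31.2 nM for 24 h. Caspase-Glo 3/7 reagent, in a volume equal to the medium, was added for 1 h at 37°C. Luminescence from the cleaved aminoluciferin substrate was read and expressed relative to untreated control set at 1.0. DMSO-treated cells served as negative control. Triplicate wells.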

SH-SY5Y [11] = assay: Induction of apoptosis in human SH-SY5Y cells assessed as increase in caspase 3/7 activation at 31.2 nM after 24 hrs by caspase-glo 3/7 luminescence assay relative to control; assay type: functional; procedure, shortened: as §3
[12] = target: T1, Telomerase reverse transcriptase (Homo sapiens, UniProt O14746); assay: Inhibition of telomerase activity in human MCF7 cells using biotin-labeled TeloTAGGG as primer at 31.2 nM preincubated for 48 hrs followed by primer addition measured after 30 mins by PCR-ELISA; assay type: cell-based
T1 sequence (O14746 whole entry): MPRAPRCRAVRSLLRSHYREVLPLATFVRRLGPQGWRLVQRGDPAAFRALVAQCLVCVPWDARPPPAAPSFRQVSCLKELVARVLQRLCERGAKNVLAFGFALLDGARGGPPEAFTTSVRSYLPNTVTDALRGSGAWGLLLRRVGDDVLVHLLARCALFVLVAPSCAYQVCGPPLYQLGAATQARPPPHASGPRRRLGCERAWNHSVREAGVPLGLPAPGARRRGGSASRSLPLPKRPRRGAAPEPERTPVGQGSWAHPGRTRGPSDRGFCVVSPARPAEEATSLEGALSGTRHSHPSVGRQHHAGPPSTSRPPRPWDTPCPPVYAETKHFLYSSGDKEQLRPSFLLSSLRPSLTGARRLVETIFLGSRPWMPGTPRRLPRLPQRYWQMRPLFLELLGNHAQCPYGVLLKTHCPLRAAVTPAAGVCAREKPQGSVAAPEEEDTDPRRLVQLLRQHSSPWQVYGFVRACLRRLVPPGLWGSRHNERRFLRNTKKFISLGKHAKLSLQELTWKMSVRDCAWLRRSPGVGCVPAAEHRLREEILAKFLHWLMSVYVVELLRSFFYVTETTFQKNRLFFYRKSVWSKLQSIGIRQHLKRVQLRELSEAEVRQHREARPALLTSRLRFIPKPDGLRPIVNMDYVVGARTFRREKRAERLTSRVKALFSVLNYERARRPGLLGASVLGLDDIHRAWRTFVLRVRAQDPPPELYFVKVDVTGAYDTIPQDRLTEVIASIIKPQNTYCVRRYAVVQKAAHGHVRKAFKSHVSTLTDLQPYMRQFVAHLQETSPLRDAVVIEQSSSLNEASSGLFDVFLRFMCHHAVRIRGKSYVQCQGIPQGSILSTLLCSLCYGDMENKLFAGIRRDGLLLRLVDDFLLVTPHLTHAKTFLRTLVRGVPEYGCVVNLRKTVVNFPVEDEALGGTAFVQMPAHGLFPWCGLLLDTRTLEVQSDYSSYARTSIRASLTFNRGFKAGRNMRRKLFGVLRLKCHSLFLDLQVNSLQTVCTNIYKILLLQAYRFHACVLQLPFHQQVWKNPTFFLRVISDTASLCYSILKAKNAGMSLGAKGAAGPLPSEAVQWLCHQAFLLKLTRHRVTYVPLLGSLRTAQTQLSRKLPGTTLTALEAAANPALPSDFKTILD
Procedure, shortened: (§4)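 Cells treated 48 h with 31.2–250 nM, then washed, lysed, and the supernatants stored at −80°C. Extracts were incubated 30 min with biotin-labeled primer for telomeric repeat extension. Products plus internal standard were PCR-amplified, hybridized to digoxigenin probes, captured on streptavidin plates, detected with peroxidase antibody, and read at 450 nm. Heat-inactivated extract (95°C, 10 min) served as negative control. Inhibition is % of untreated means; triplicate.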

[13] = target: T1, Telomerase reverse transcriptase; assay: Inhibition of telomerase activity in human M14 cells using biotin-labeled TeloTAGGG as primer at 31.2 nM preincubated for 48 hrs followed by primer addition measured after 30 mins by PCR-ELISA; assay type: cell-based; procedure, shortened: as §4
[14] = target: T1, Telomerase reverse transcriptase; assay: Inhibition of telomerase activity in human H125 cells using biotin-labeled TeloTAGGG as primer at 31.2 nM preincubated for 48 hrs followed by primer addition measured after 30 mins by PCR-ELISA; assay type: cell-based; procedure, shortened: as §4
[15] = target: T1, Telomerase reverse transcriptase; assay: Inhibition of telomerase activity in human HT-29 cells using biotin-labeled TeloTAGGG as primer at 31.2 nM preincubated for 48 hrs followed by primer addition measured after 30 mins by PCR-ELISA; assay type: cell-based; procedure, shortened: as §4
[16] = target: T1, Telomerase reverse transcriptase; assay: Inhibition of telomerase activity in human MCF7 cells using biotin-labeled TeloTAGGG as primer at 62.5 nM preincubated for 48 hrs followed by primer addition measured after 30 mins by PCR-ELISA; assay type: cell-based; procedure, shortened: as §4
[17] = target: T1, Telomerase reverse transcriptase; assay: Inhibition of telomerase activity in human M14 cells using biotin-labeled TeloTAGGG as primer at 62.5 nM preincubated for 48 hrs followed by primer addition measured after 30 mins by PCR-ELISA; assay type: cell-based; procedure, shortened: as §4
[18] = target: T1, Telomerase reverse transcriptase; assay: Inhibition of telomerase activity in human H125 cells using biotin-labeled TeloTAGGG as primer at 62.5 nM preincubated for 48 hrs followed by primer addition measured after 30 mins by PCR-ELISA; assay type: cell-based; procedure, shortened: as §4
[19] = target: T1, Telomerase reverse transcriptase; assay: Inhibition of telomerase activity in human HT-29 cells using biotin-labeled TeloTAGGG as primer at 62.5 nM preincubated for 48 hrs followed by primer addition measured after 30 mins by PCR-ELISA; assay type: cell-based; procedure, shortened: as §4
[20] = target: T1, Telomerase reverse transcriptase; assay: Inhibition of telomerase activity in human MCF7 cells using biotin-labeled TeloTAGGG as primer at 125 nM preincubated for 48 hrs followed by primer addition measured after 30 mins by PCR-ELISA; assay type: cell-based; procedure, shortened: as §4
[21] = target: T1, Telomerase reverse transcriptase; assay: Inhibition of telomerase activity in human M14 cells using biotin-labeled TeloTAGGG as primer at 125 nM preincubated for 48 hrs followed by primer addition measured after 30 mins by PCR-ELISA; assay type: cell-based; procedure, shortened: as §4
[22] = target: T1, Telomerase reverse transcriptase; assay: Inhibition of telomerase activity in human H125 cells using biotin-labeled TeloTAGGG as primer at 125 nM preincubated for 48 hrs followed by primer addition measured after 30 mins by PCR-ELISA; assay type: cell-based; procedure, shortened: as §4
[23] = target: T1, Telomerase reverse transcriptase; assay: Inhibition of telomerase activity in human HT-29 cells using biotin-labeled TeloTAGGG as primer at 125 nM preincubated for 48 hrs followed by primer addition measured after 30 mins by PCR-ELISA; assay type: cell-based; procedure, shortened: as §4
[24] = target: T1, Telomerase reverse transcriptase; assay: Inhibition of telomerase activity in human MCF7 cells using biotin-labeled TeloTAGGG as primer at 250 nM preincubated for 48 hrs followed by primer addition measured after 30 mins by PCR-ELISA; assay type: cell-based; procedure, shortened: as §4
[25] = target: T1, Telomerase reverse transcriptase; assay: Inhibition of telomerase activity in human M14 cells using biotin-labeled TeloTAGGG as primer at 250 nM preincubated for 48 hrs followed by primer addition measured after 30 mins by PCR-ELISA; assay type: cell-based; procedure, shortened: as §4
[26] = target: T1, Telomerase reverse transcriptase; assay: Inhibition of telomerase activity in human H125 cells using biotin-labeled TeloTAGGG as primer at 250 nM preincubated for 48 hrs followed by primer addition measured after 30 mins by PCR-ELISA; assay type: cell-based; procedure, shortened: as §4
[27] = target: T1, Telomerase reverse transcriptase; assay: Inhibition of telomerase activity in human HT-29 cells using biotin-labeled TeloTAGGG as primer at 250 nM preincubated for 48 hrs followed by primer addition measured after 30 mins by PCR-ELISA; assay type: cell-based; procedure, shortened: as §4
[28] = target: T1, Telomerase reverse transcriptase; assay: Inhibition of telomerase activity in human MCF7 cells using biotin-labeled TeloTAGGG as primer preincubated for 48 hrs followed by primer addition measured after 30 mins by PCR-ELISA; assay type: cell-based; procedure, shortened: as §4
[29] = target: T1, Telomerase reverse transcriptase; assay: Inhibition of telomerase activity in human M14 cells using biotin-labeled TeloTAGGG as primer preincubated for 48 hrs followed by primer addition measured after 30 mins by PCR-ELISA; assay type: cell-based; procedure, shortened: as §4
[30] = target: T1, Telomerase reverse transcriptase; assay: Inhibition of telomerase activity in human H125 cells using biotin-labeled TeloTAGGG as primer preincubated for 48 hrs followed by primer addition measured after 30 mins by PCR-ELISA; assay type: cell-based; procedure, shortened: as §4
[31] = target: T1, Telomerase reverse transcriptase; assay: Inhibition of telomerase activity in human HT-29 cells using biotin-labeled TeloTAGGG as primer preincubated for 48 hrs followed by primer addition measured after 30 mins by PCR-ELISA; assay type: cell-based; procedure, shortened: as §4

Compound: C[C@H]1CCC[C@]2(O[C@@H](O)C=CC2=O)O1
- inhibition of growth at 0.25 µM [1]: 40.4%
- inhibition of growth at 0.25 µM [2]: 64.4%
- inhibition of growth at 0.25 µM [3]: 66.6%

Compound: C[C@@H]1CCC[C@@]2(O[C@H](O)C=CC2=O)O1
- inhibition of growth at 0.25 µM [1]: 36.7%
- inhibition of growth at 0.25 µM [2]: 58.1%
- inhibition of growth at 0.25 µM [3]: 63.7%

- inhibition [12]: 0%
- inhibition [13]: 62%
- inhibition [14]: 13.6%
- inhibition [15]: 24%
- inhibition [16]: 37.5%
- inhibition [17]: 63%
- inhibition [18]: 48.7%
- inhibition [19]: 53.5%
- inhibition [20]: 67.9%
- inhibition [21]: 74%
- inhibition [22]: 67.6%
- inhibition [23]: 69%
- inhibition [24]: 78.6%
- inhibition [25]: 82.6%
- inhibition [26]: 75.7%
- inhibition [27]: 73.4%
- IC50 [28]: 12.6 to 85.2 nM
- inhibition [28]: Dose-dependent effect
- IC50 [29]: 12.6 to 85.2 nM
- inhibition [29]: Dose-dependent effect
- IC50 [30]: 12.6 to 85.2 nM
- inhibition [30]: Dose-dependent effect
- IC50 [31]: 12.6 to 85.2 nM
- inhibition [31]: Dose-dependent effect
Compound: CC1CCCC2(OC(O)C=CC2=O)O1 (mixture of isomers)
- inhibition of growth at 0.25 µM [4]: > 90%
- inhibition of growth at 0.25 µM [5]: > 90%
- inhibition of growth at 0.25 µM [6]: > 90%
- inhibition of growth at 0.25 µM [7]: > 90%
- inhibition of growth at 0.25 µM [8]: > 90%
- inhibition of growth at 0.25 µM [9]: > 90%
- inhibition of growth at 0.25 µM [1]: 36.8%
- inhibition of growth at 0.25 µM [2]: 56.1%
- inhibition of growth at 0.25 µM [3]: 61.4%
- Activity (SH-SY5Y [10]): Active
- fold change (FC) (SH-SY5Y [11]): 8.2
